Tested on: Fibroblast
Experiment: Multiplex assay against human fibroblast
Format: toxicity, cell-based
In short: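 Phenotypes for tubulin, mitochondrial mass and membrane permeability are expressed as per cents of healthy-nucleus cells. Cells were stained live at seeding with Hoechst33342, BioTracker Green Microtubule Cytoskeleton Dye, MitoTracker Red and Annexin V Alexa Fluor 680, then imaged after compound addition on a CQ1 microscope at 37°C and 5% CO2. Machine-learning gating in CellPathfinder separated Hoechst high-intensity objects from normal cells, divided normal cells by nuclear state (healthy, pyknosed, fragmented) and divided pyknosed cells into mitotic or apoptotic.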

[1] = 12 h, 1 µM, compound concentration 1 uM, replicate 1
[2] = 12 h, 1 µM, compound concentration 1 uM, replicate 2
[3] = 12 h, 10 µM, compound concentration 10 uM, replicate 1
[4] = 12 h, 10 µM, compound concentration 10 uM, replicate 2
[5] = 24 h, 1 µM, compound concentration 1 uM, replicate 1
[6] = 24 h, 1 µM, compound concentration 1 uM, replicate 2
[7] = 24 h, 10 µM, compound concentration 10 uM, replicate 1
[8] = 24 h, 10 µM, compound concentration 10 uM, replicate 2
[9] = 48 h, 1 µM, compound concentration 1 uM, replicate 1
[10] = 48 h, 1 µM, compound concentration 1 uM, replicate 2
[11] = 48 h, 10 µM, compound concentration 10 uM, replicate 1
[12] = 48 h, 10 µM, compound concentration 10 uM, replicate 2

## NCCc1cn(S(=O)(=O)c2c(Cl)nc3sccn23)c2ccccc12.O=C(O)C(=O)O
[1]
  Population Apoptotic (%): 45%
  Population Fragmented Nuclei (%): 20%
  Population Healthy Nuclei (%): 65%
  Population Hoechst High Intensity Objects (%): 4%
  Population Membrane Permeable-Phenotype (%): 0%
  Population Mitochondria Different-Phenotype (%): 5%
  Population Mitotic Cells (%): 55%
  Population Normal (%): 95%
  Population Pyknosed Nuclei (%): 14%
  Population Tubulin-Different-Phenotype (%): 40%
  Total Cell Count: 146
[2]
  Population Fragmented Nuclei (%): 34%
  Population Healthy Nuclei (%): 37%
  Population Hoechst High Intensity Objects (%): 3%
  Population Membrane Permeable-Phenotype (%): 13%
  Population Mitochondria Different-Phenotype (%): 8%
  Population Mitotic Cells (%): 54%
  Population Normal (%): 96%
  Population Pyknosed Nuclei (%): 28%
  Population Tubulin-Different-Phenotype (%): 62%
  Total Cell Count: 170
[3]
  Population Apoptotic (%): 78%
  Population Fragmented Nuclei (%): 20%
  Population Healthy Nuclei (%): 56%
  Population Hoechst High Intensity Objects (%): 6%
  Population Membrane Permeable-Phenotype (%): 0%
  Population Mitochondria Different-Phenotype (%): 40%
  Population Mitotic Cells (%): 21%
  Population Normal (%): 93%
  Population Pyknosed Nuclei (%): 22%
  Population Tubulin-Different-Phenotype (%): 90%
  Total Cell Count: 177
[4]
  Population Apoptotic (%): 57%
  Population Fragmented Nuclei (%): 24%
  Population Healthy Nuclei (%): 44%
  Population Membrane Permeable-Phenotype (%): 5%
  Population Mitochondria Different-Phenotype (%): 34%
  Population Mitotic Cells (%): 42%
  Population Pyknosed Nuclei (%): 30%
  Population Tubulin-Different-Phenotype (%): 89%
  Total Cell Count: 219
[5]
  Population Apoptotic (%): 50%
  Population Fragmented Nuclei (%): 21%
  Population Healthy Nuclei (%): 64%
  Population Hoechst High Intensity Objects (%): 3%
  Population Membrane Permeable-Phenotype (%): 0%
  Population Mitochondria Different-Phenotype (%): 13%
  Population Mitotic Cells (%): 50%
  Population Normal (%): 96%
  Population Pyknosed Nuclei (%): 13%
  Population Tubulin-Different-Phenotype (%): 42%
  Total Cell Count: 156
[6]
  Population Apoptotic (%): 46%
  Population Fragmented Nuclei (%): 35%
  Population Healthy Nuclei (%): 44%
  Population Hoechst High Intensity Objects (%): 4%
  Population Membrane Permeable-Phenotype (%): 18%
  Population Mitochondria Different-Phenotype (%): 11%
  Population Mitotic Cells (%): 53%
  Population Normal (%): 95%
  Population Pyknosed Nuclei (%): 20%
  Population Tubulin-Different-Phenotype (%): 70%
  Total Cell Count: 166
[7]
  Population Apoptotic (%): 77%
  Population Fragmented Nuclei (%): 22%
  Population Healthy Nuclei (%): 62%
  Population Hoechst High Intensity Objects (%): 3%
  Population Membrane Permeable-Phenotype (%): 0%
  Population Mitochondria Different-Phenotype (%): 58%
  Population Mitotic Cells (%): 22%
  Population Normal (%): 96%
  Population Pyknosed Nuclei (%): 14%
  Population Tubulin-Different-Phenotype (%): 89%
  Total Cell Count: 193
[8]
  Population Apoptotic (%): 72%
  Population Fragmented Nuclei (%): 30%
  Population Healthy Nuclei (%): 51%
  Population Hoechst High Intensity Objects (%): 7%
  Population Membrane Permeable-Phenotype (%): 5%
  Population Mitochondria Different-Phenotype (%): 32%
  Population Mitotic Cells (%): 27%
  Population Normal (%): 92%
  Population Pyknosed Nuclei (%): 18%
  Population Tubulin-Different-Phenotype (%): 81%
  Total Cell Count: 237
[9]
  Population Apoptotic (%): 50%
  Population Fragmented Nuclei (%): 27%
  Population Healthy Nuclei (%): 63%
  Population Hoechst High Intensity Objects (%): 4%
  Population Membrane Permeable-Phenotype (%): 2%
  Population Mitochondria Different-Phenotype (%): 3%
  Population Mitotic Cells (%): 50%
  Population Normal (%): 95%
  Population Pyknosed Nuclei (%): 9%
  Population Tubulin-Different-Phenotype (%): 46%
  Total Cell Count: 177
[10]
  Population Apoptotic (%): 54%
  Population Fragmented Nuclei (%): 38%
  Population Healthy Nuclei (%): 47%
  Population Hoechst High Intensity Objects (%): 6%
  Population Membrane Permeable-Phenotype (%): 9%
  Population Mitochondria Different-Phenotype (%): 17%
  Population Mitotic Cells (%): 45%
  Population Normal (%): 93%
  Population Pyknosed Nuclei (%): 14%
  Population Tubulin-Different-Phenotype (%): 58%
  Total Cell Count: 166
[11]
  Population Apoptotic (%): 85%
  Population Fragmented Nuclei (%): 22%
  Population Healthy Nuclei (%): 65%
  Population Hoechst High Intensity Objects (%): 7%
  Population Membrane Permeable-Phenotype (%): 0%
  Population Mitochondria Different-Phenotype (%): 43%
  Population Mitotic Cells (%): 14%
  Population Normal (%): 92%
  Population Pyknosed Nuclei (%): 12%
  Population Tubulin-Different-Phenotype (%): 92%
  Total Cell Count: 189
[12]
  Population Apoptotic (%): 75%
  Population Fragmented Nuclei (%): 31%
  Population Healthy Nuclei (%): 59%
  Population Hoechst High Intensity Objects (%): 3%
  Population Membrane Permeable-Phenotype (%): 3%
  Population Mitochondria Different-Phenotype (%): 24%
  Population Mitotic Cells (%): 25%
  Population Normal (%): 96%
  Population Pyknosed Nuclei (%): 8%
  Population Tubulin-Different-Phenotype (%): 74%
  Total Cell Count: 241

— ChEMBL document CHEMBL5058577, “EUbOPEN Chemogenomics Library 2 (Multiplex)” (2022)
